Measured values from paper PMC9050161 (RSC Advances, 2020).

Experiments:
MRP3 = MRP3 (Homo sapiens, UniProt O15438); test: M2 excretion in HeLa1A9 cells after shRNA knock-down of MRP3; format: cell-based; details: MRP3 silenced, p > 0.05
Outline: (§1)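 shRNA plasmid against BCRP, MRP1, MRP3 or MRP4 transfected into UGT1A9-expressing HeLa cells, then exposed to 5 μM test compound in HBSS. Medium sampled at 30–120 min with replacement; cells collected at 120 min. UHPLC gave extracellular and intracellular glucuronide, excretion rate, efflux clearance (excretion rate/intracellular concentration) and fraction metabolized (fmet), each compared with control. Triplicate.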

MRP4 = MRP4 (Homo sapiens, UniProt O15439); test: M2 excretion in HeLa1A9 cells after shRNA knock-down of MRP4; format: cell-based; details: MRP4 silencing
Outline: as §1

CYP2B6 = molecular target: T1, CYP2B6 (Homo sapiens, UniProt P20813); test: Inhibition of CYP2B6; format: biochemical
T1 sequence (P20813 1-491): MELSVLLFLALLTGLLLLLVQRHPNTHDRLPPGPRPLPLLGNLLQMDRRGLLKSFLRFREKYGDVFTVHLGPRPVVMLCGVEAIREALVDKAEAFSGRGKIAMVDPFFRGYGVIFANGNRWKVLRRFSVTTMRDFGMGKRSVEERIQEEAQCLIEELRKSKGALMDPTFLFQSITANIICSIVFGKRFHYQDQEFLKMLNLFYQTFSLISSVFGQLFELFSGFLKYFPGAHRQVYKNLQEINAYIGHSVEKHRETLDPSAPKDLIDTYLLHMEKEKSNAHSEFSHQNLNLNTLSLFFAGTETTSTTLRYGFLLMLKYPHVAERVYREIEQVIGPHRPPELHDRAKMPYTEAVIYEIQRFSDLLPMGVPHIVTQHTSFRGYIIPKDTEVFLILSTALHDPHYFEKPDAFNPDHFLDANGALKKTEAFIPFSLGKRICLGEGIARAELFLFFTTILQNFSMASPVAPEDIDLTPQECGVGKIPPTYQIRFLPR
Outline: (§2)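 Recombinant human CYPs at 0.1 mg mL−1 protein, each with its probe substrate near Km: coumarin 100 μM (2A6), bupropion 100 μM (2B6), paclitaxel 60 μM (2C8), tolbutamide 200 μM (2C9), mephenytoin 100 μM (2C19), chlorzoxazone 200 μM (2E1). Incubated at 37 °C with or without test compound at 1, 10 or 100 μM. UHPLC-TQD-MS read-out; triplicate.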

CYP2C8 = CYP2C8 (Homo sapiens, UniProt P10632); test: Inhibition of CYP2C8; format: biochemical; details: PI-103 1, 10 and 100 μM
Outline: as §2

CYP2C9 = CYP2C9 (Homo sapiens, UniProt P11712); test: Inhibition of CYP2C9; format: biochemical
Outline: as §2

CYP3A5 = CYP3A5 (Homo sapiens, UniProt P20815); test: Inhibition of CYP3A5; format: biochemical; details: PI-103 1, 10 and 100 μM
Outline: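 Recombinant human CYPs at 0.05 mg mL−1 protein, each with its probe substrate near Km: ethoxyresorufin 1 μM (CYP1A1), phenacetin 100 μM (CYP1A2), nifedipine 40 μM (CYP3A4, 3A5). Incubated at 37 °C without (control) or with test compound at 1, 10 and 100 μM. Supernatant analysed by UHPLC-TQD-MS; activity relative to control; triplicate.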

UGT1A1 = UGT1A1 (Homo sapiens, UniProt P22309); test: Inhibition of UGT1A1; format: biochemical; details: PI-103 1, 10 and 100 μM
Outline: (§3)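 Recombinant human UGTs screened with probe substrates: β-estradiol for UGT1A1, propofol for 1A9, and 4-methylumbelliferone for 1A3, 1A6, 1A7, 1A8, 1A10, 2B4, 2B7, 2B10, 2B15 and 2B17. Incubated at 37 °C without (control) or with test compound at 1, 10 or 100 μM. Glucuronide formation measured relative to control; triplicate.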

UGT1A3 = molecular target: T2, UGT1A3 (Homo sapiens, UniProt P35503); test: Inhibition of UGT1A3; format: biochemical
T2 sequence (P35503 29-534): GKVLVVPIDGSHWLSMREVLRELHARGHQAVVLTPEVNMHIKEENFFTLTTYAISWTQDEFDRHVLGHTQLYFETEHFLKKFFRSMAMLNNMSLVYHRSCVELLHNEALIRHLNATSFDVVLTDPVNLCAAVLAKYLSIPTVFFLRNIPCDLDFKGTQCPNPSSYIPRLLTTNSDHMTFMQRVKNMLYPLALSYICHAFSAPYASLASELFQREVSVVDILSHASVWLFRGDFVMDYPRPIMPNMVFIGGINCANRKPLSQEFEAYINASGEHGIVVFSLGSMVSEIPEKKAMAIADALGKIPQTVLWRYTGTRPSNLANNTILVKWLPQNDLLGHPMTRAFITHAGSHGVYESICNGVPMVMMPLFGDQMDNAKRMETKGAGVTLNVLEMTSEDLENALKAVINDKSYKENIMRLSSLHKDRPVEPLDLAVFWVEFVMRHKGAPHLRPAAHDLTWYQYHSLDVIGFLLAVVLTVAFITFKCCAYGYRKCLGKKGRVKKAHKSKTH
Outline: as §3

UGT1A4 = UGT1A4 (Homo sapiens, UniProt P22310); test: Activation of UGT1A4; format: biochemical
Outline: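 Recombinant human UGT1A4 with trifluoperazine (TFP) as substrate for N-glucuronidation, at various TFP concentrations with or without test compound. Triplicate. Data fitted to a mechanistic two-site model assuming a reaction site and an allosteric site.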

UGT1A6 = UGT1A6 (Homo sapiens, UniProt P19224); test: Inhibition of UGT1A6; format: biochemical
Outline: as §3

UGT1A9 = UGT1A9 (Homo sapiens, UniProt O60656); test: Inhibition of UGT1A9; format: biochemical
Outline: as §3

UGT1A10 = UGT1A10 (Homo sapiens, UniProt Q9HAW8); test: Inhibition of UGT1A10; format: biochemical; details: PI-103 1, 10 and 100 μM
Outline: as §3

UGT2B10 = UGT2B10 (Homo sapiens, UniProt P36537); test: Inhibition of UGT2B10; format: biochemical; details: PI-103 1, 10 and 100 μM
Outline: as §3

p110α = details: cited from earlier work
p110γ = details: cited from earlier work
[1] = tested on: normal hematopoietic progenitors; details: cited from earlier work

CYP2C9, sequence (P11712 whole entry): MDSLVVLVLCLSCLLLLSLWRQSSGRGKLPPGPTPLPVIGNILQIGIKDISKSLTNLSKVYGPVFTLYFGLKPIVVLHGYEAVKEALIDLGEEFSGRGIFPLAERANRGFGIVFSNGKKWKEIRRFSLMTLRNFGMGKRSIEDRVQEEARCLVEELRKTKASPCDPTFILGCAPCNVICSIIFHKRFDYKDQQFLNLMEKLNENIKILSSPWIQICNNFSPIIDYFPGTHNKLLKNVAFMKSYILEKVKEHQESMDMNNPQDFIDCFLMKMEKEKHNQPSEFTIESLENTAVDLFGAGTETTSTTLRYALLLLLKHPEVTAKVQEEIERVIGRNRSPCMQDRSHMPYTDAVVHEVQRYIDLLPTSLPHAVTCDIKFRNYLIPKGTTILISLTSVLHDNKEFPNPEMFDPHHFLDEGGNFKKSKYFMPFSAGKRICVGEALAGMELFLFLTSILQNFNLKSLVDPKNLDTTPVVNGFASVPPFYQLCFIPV
UGT1A4, sequence (P22310 29-534): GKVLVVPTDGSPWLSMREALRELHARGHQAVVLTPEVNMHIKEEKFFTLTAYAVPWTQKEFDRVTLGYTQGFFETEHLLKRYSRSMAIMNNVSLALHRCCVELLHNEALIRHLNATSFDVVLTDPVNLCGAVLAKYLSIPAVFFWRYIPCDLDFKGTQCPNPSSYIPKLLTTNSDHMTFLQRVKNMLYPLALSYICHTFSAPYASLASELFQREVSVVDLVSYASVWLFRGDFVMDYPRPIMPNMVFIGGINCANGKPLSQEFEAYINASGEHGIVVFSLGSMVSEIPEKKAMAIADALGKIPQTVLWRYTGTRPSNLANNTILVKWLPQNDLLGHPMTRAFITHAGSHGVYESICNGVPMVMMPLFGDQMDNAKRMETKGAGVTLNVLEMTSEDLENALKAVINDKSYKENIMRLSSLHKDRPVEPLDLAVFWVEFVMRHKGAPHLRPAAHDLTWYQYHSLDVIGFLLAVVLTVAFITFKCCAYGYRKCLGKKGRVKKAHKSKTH
MRP4, sequence (O15439 whole entry): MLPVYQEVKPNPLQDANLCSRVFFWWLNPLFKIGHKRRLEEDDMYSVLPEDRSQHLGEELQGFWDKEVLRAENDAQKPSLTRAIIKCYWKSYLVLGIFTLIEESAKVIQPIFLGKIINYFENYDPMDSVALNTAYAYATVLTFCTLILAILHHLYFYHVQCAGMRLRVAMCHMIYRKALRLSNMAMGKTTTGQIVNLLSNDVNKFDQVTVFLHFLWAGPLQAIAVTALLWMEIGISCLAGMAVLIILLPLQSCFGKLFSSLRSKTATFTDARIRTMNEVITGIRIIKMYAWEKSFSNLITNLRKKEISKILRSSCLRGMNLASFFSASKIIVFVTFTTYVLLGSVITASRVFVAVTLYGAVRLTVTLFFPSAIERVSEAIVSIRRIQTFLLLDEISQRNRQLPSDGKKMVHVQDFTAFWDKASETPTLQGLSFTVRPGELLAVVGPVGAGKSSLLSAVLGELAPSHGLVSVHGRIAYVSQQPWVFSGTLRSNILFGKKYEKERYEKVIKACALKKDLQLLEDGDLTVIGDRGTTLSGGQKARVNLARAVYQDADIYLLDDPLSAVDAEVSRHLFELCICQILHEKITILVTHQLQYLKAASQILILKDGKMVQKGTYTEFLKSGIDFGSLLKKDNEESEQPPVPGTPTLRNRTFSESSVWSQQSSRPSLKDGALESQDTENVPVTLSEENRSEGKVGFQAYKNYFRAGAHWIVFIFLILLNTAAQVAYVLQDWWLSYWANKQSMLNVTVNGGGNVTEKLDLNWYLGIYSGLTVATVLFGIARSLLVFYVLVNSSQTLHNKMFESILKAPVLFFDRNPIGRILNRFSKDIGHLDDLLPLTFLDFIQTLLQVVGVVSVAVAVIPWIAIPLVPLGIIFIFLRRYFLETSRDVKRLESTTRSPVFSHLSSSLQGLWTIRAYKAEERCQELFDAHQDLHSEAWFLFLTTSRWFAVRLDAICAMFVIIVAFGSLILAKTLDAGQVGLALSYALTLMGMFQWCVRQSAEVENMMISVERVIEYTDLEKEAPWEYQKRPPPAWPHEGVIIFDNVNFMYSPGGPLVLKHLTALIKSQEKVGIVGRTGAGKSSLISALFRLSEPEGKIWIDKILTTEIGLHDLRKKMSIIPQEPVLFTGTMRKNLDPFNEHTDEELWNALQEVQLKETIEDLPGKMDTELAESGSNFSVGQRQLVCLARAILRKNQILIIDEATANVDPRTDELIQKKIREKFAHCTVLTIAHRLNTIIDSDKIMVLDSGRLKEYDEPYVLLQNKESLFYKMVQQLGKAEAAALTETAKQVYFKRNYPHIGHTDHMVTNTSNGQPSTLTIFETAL
MRP3, sequence (O15438 whole entry): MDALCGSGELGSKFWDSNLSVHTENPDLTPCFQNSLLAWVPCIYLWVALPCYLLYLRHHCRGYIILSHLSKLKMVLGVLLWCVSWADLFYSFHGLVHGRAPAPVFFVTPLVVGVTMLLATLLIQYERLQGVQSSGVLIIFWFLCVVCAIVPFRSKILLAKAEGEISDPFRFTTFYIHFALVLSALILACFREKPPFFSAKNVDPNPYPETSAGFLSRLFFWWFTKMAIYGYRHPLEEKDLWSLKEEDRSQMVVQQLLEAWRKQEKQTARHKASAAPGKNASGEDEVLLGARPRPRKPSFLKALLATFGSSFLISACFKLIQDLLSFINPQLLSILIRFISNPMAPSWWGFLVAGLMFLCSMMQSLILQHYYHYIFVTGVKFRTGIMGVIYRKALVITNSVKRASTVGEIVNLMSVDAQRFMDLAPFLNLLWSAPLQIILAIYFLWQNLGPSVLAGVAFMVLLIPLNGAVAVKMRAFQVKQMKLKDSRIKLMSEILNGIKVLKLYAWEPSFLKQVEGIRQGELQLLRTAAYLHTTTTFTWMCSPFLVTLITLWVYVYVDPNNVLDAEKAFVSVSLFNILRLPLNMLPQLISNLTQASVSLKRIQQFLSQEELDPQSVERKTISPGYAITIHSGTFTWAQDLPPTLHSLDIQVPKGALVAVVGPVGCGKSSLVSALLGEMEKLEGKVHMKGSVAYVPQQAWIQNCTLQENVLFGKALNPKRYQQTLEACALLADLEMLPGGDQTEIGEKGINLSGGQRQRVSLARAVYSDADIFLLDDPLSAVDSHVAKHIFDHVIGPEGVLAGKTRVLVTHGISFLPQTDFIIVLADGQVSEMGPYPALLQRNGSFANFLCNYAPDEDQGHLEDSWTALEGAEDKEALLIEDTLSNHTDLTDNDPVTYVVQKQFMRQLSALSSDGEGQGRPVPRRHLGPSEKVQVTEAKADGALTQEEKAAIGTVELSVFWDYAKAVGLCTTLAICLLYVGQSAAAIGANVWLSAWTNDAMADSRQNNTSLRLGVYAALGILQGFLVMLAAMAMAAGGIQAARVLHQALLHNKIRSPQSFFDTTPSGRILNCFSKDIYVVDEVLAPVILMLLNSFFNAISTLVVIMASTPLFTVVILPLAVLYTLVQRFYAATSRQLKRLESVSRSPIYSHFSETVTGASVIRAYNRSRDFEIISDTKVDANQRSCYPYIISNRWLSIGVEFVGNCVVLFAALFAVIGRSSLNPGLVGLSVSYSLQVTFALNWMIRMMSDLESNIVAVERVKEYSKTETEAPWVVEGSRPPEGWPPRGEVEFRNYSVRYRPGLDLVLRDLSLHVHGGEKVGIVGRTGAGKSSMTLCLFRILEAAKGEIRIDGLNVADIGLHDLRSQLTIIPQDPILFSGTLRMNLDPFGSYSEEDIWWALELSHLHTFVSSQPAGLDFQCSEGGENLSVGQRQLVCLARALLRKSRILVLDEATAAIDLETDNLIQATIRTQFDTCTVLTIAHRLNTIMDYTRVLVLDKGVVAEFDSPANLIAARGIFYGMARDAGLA
CYP2C8, sequence (P10632 whole entry): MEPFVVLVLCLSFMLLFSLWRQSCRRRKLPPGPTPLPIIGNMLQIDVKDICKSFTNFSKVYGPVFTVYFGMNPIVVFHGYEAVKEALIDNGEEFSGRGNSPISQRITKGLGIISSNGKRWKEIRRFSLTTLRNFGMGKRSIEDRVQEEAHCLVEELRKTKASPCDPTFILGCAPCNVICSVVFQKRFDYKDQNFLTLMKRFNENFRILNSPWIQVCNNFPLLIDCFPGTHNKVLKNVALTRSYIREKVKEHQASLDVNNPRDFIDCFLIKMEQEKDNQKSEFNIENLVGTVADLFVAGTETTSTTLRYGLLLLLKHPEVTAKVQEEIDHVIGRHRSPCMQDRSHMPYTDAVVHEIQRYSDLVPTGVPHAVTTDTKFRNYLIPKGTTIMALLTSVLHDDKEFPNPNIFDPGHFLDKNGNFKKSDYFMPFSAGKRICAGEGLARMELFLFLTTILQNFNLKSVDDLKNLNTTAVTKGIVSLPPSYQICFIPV
UGT1A1, sequence (P22309 26-533): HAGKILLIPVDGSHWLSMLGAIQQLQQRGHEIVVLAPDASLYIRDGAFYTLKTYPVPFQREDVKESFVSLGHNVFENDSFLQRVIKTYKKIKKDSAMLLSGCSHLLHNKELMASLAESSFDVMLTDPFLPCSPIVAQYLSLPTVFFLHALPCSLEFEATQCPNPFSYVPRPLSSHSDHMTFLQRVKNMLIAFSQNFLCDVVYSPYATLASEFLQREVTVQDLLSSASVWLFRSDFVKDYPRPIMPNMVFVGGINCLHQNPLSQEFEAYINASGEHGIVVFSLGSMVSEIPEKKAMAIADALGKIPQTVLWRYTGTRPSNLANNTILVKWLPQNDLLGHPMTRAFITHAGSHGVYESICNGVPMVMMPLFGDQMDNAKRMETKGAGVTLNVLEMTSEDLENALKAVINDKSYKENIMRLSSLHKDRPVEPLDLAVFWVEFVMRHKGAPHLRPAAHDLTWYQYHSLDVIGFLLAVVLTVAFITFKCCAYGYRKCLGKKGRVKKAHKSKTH

With Oc1cccc(-c2nc(N3CCOCC3)c3oc4ncccc4c3n2)c1 [PI-103] the “alteration in fmet value of PI-103” value (MRP3) was 9.2%, the “decrease in fmet value of PI-103” value (MRP4) was 33.8% and the IC50 (CYP2B6) was 2.25 ± 0.28 µM. The Ki (CYP2B6) was 0.64 ± 0.22 µM, the residual activity (CYP2B6; CYP2B6, 100 μM PI-103) was 29.70 % of the negative control and the Type of inhibition (CYP2B6; CYP2B6, bupropion) was “Mixed-type”. The α (CYP2B6; CYP2B6, bupropion, mixed-type model (selected)) was 5.09 ± 4.48, the inhibitory effect (CYP2C8) was “negligible or weak” and the IC50 (CYP2C9) was 1.16 ± 0.15 µM. For the same compound, the Ki (CYP2C9) was 0.56 ± 0.12 µM, the residual activity (CYP2C9; CYP2C9, 100 μM PI-103) was 14.22 % of the negative control and the Type of inhibition (CYP2C9; CYP2C9, tolbutamide) was “Mixed-type”. The α (CYP2C9; CYP2C9, tolbutamide, mixed-type model (selected)) was 2.45 ± 0.94, the inhibitory effect (CYP3A5) was “negligible or weak” and the inhibitory effect (UGT1A1) was “negligible”. The IC50 (UGT1A3) was 6.89 ± 0.73 µM, the Ki (UGT1A3) was 2.58 ± 0.84 µM and the Type of inhibition (UGT1A3; UGT1A3, 4-MU) was “Mixed-type”. For the same compound, the α (UGT1A3; UGT1A3, 4-MU, mixed-type model (selected)) was 2.97 ± 1.61, the Ki (UGT1A4) was 13.8 µM and the “maximal rate change (activation of UGT1A4)” value (UGT1A4; TFP-N-glucuronidation) was 1.6 fold. The IC50 (UGT1A6) was 168 ± 15.3 µM, the IC50 (UGT1A9) was 16.6 ± 1.29 µM and the inhibitory effect (UGT1A10) was “negligible”. The inhibitory effect (UGT2B10) was “negligible”, the IC50 (p110α) was […] and the IC50 (p110γ) was 0.15 µM. The “impact on normal hematopoietic progenitors” value [1] was “little impact”.
